OXTR potentiator: potentiators of human oxytocin receptor | P30559 | CHO-OTR cells, Fluo-8 calcium fluorescence, potentiator mode; 0% = oxytocin EC15, 100% = EC100 | activation, % at 3 µM | actives 0.061% (n = 320,000);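 active = activation above that plate's cutoff, the mean activation of tested compounds plus 3 SD, cut at about 6.6% in these data, passing the limit was not always enough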;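 also: 100% uses oxytocin at 75 nM as the full agonist control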
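System: human OTR in CHO cells; Also added: sub-maximal oxytocin, roughly EC15; Timing: compound 6 min at room temperature before oxytocin, 100 s read; Technique: Fluo-8 intracellular calcium fluorescence, ex 470-495, em 515-575 nm; Controls: oxytocin EC15 low and EC100 high; Replication: singlicate.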
V1aR counter: V1a receptor agonism, counter-screen for OXTR agonists | P37288 | CHO-V1R cells, Fluo-8 calcium fluorescence, agonist mode; 0% DMSO, 100% 3 nM vasopressin | activation, % at 3 µM | actives 0.25% (n = 320,000);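 active = activation above the mean activation of all tested compounds plus 3 SD, per screening run, cut at about 20% in these data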;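 also: signal is peak over basal fluorescence ratio across a 100 second FLIPR read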
Target sequence (P37288 whole entry, looked up): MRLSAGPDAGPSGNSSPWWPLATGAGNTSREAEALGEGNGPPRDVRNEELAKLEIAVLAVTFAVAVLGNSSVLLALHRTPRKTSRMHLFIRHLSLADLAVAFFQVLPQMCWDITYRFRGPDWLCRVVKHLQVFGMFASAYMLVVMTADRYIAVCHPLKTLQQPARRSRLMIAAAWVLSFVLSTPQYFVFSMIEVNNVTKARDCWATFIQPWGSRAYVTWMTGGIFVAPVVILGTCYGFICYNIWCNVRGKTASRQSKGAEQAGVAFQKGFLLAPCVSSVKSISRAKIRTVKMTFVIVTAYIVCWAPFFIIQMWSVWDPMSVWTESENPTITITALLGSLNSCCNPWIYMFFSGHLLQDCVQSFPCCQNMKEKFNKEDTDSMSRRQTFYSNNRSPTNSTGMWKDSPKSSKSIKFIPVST
OXTR ag: activates the human oxytocin receptor; AID 2435; actives 0.32% (n = 320,000); P30559; CHO-OTR cells, Fluo-8 calcium fluorescence; normalized: DMSO 0%, oxytocin 100%; activation, % at 3 µM;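 active = activation above the mean of all tested compounds plus 3 SD, cutoff set per screening run, cut at about 20% in these data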;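 also: peak over basal fluorescence ratio from a 100 s FLIPR kinetic read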
TRPML3 ag: agonists of human TRPML3 channel; Q8TDD5; HEK293 TRPML3-YFP, Fluo-8 calcium fluorescence; 100% = the carbachol control signal; activation, % at 3 µM; actives 0.29% (n = 220,000); AID 1448;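 active = activation above its plate's cutoff, the mean activation of the plate's test wells plus 3 SD, cut at about 12% in these data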;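 also: 0% = DMSO only wells and 100% = carbachol wells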
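Test system – HEK293 line with stable expression of human TRPML3-YFP channel · Control set – carbachol 87 µM final as high control (100%), DMSO as low control (0%) · Signal – Fluo-8 calcium dye fluorescence, ex 470-495, em 515-575 nm · Incubation – 1-h 37 °C dye load, 5-s basal, 120-s post-compound reads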
TRPN1 ag: zebrafish TRPN1 (NompC) channel agonism. HEK293 zebrafish TRPN1-YFP, Fluo-8 calcium fluorescence; 100% = response to 87 µM carbachol. activation, % at 3 µM. actives 0.18% (n = 220,000);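 active = activation above its plate's cutoff, the mean activation of test wells on that plate plus 3 SD, cut at about 19% in these data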;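 also: 0% = DMSO alone and 100% = 87 µM carbachol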
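System: zebrafish TRPN1-YFP in HEK293 cells / Dosing: 3 µM single point / Timing: dye loading 1 h at 37 °C, then 30 min room temperature / Signal: Fluo-8 calcium fluorescence, excitation 470-495 nm, emission 515-575 nm / Read-out basis: percent activation from peak over basal fluorescence ratio, control-normalized / Control set: high carbachol 87 µM, low DMSO alone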
V1R ag confirm: human V1a receptor agonism, confirmation; shares compounds with V1aR counter; CHO-V1R cells, Fluo-8 calcium fluorescence, agonist; activation, % at 3 µM; actives 20% (n = 180); AID 434964;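 active = average activation exceeds primary screen hit cutoff, cut at about 21% in these data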;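 also: peak over basal fluorescence ratio during a 100 s FLIPR read; 0% = DMSO only wells and 100% = 3 nM vasopressin wells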
OXTR counter: activates oxytocin receptor in V1a agonist counter-screen; shares compounds with V1aR counter; CHO-OTR cells, Fluo-8 calcium fluorescence; activation, % at 3 µM; actives 10% (n = 180);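 active = mean activation over three repeats above the cutoff from the earlier oxytocin receptor agonist screen, cut at about 20% in these data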;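 also: peak over minimum fluorescence ratio within a 100 second FLIPR read; 0% = DMSO only wells and 100% = oxytocin high control wells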
Numbers without * were called inactive; ! = repeats disagree. The list is not random: actives were taken first. Their share in the collection is about 0.58%.

Screening CCOC(=O)c1c(C)[nH]c(C)c1C(=O)CN1C(=O)NC2(CCCCCC2)C1=O returned OXTR potentiator 3.0, V1aR counter -0.9 and OXTR ag -1.7.
Cc1noc(C)c1NC(=O)N(C)C[C@@H]1Oc2ccc(NC(=O)Cc3cn(C)c4ccccc34)cc2CC(=O)N([C@H](C)CO)C[C@@H]1C was read as OXTR potentiator -5.8, V1aR counter 2.0 and OXTR ag 1.6.
CCCCCCCCCCCCOC(=O)C[N+](C)(C)C was read as OXTR potentiator -6.6, V1aR counter 25.8*, OXTR ag 4.0, TRPML3 ag 0.5, TRPN1 ag -1.0, V1R ag confirm -0.4 and OXTR counter -0.8.
`CSc1nnc(N2C(=O)C(O)=C(C(=O)c3ccco3)C2c2cccc(Cl)c2)s1` (stereo unspecified) gave OXTR potentiator -5.9, V1aR counter 45.1*, OXTR ag 10.3, V1R ag confirm 19.6 and OXTR counter 15.8.
N#C/C(=C(/O)CSc1ccccn1)c1nc2ccccc2s1 was read as OXTR potentiator -14.9, V1aR counter 27.1*, OXTR ag 14.2, TRPML3 ag 2.0, TRPN1 ag 7.2, V1R ag confirm 1.7 and OXTR counter 0.7.
Screening CSc1nnc(N2C(=O)C(O)=C(C(=O)c3ccco3)C2c2ccc(F)cc2)s1 (stereo unspecified) returned OXTR potentiator -4.7, V1aR counter 32.6*, OXTR ag 19.4, V1R ag confirm 7.3 and OXTR counter 6.1.
For CC(C)N(C(=S)Nc1cccnc1)c1ccccc1 the results were OXTR potentiator 6.7, V1aR counter 0.6, OXTR ag 0.9, TRPML3 ag 0.6 and TRPN1 ag 1.6.
`COc1ccc(C(=O)OCC(=O)Nc2c(C)n(C)n(-c3ccccc3)c2=O)cc1OC` gave OXTR potentiator -6.5, V1aR counter 0.1 and OXTR ag 0.2.
O=C(O)c1ccccc1C1=Nc2ccc(O)cc2Oc2cc(O)ccc21 was read as OXTR potentiator -6.6, V1aR counter 23.4*, OXTR ag 17.0, TRPML3 ag 2.2, TRPN1 ag 4.6, V1R ag confirm 26.8* and OXTR counter 19.8*.
For O=C(Nc1cc(S(=O)(=O)Nc2ccccc2F)ccc1Cl)c1ccc(F)cc1F the results were OXTR potentiator -6.0, V1aR counter -1.1 and OXTR ag -1.1.
`COc1cc(/C=C(/C#N)C(=O)NC(C)c2ccccc2)cc(OC)c1O` (stereo unspecified) gave OXTR potentiator -4.9, V1aR counter 6.7 and OXTR ag 9.2.
Screening COC(=O)CSc1ccsc1C(=O)O returned OXTR potentiator -1.0, V1aR counter 1.4, OXTR ag 0.7, TRPML3 ag 0.5 and TRPN1 ag 0.7.
`CCSc1nnc(N2C(=O)C(O)=C(C(=O)c3ccco3)C2c2cccc(OC)c2)s1` (stereo unspecified) gave OXTR potentiator -5.4, V1aR counter 31.4*, OXTR ag 5.1, V1R ag confirm 2.7 and OXTR counter 2.7.
Screening COc1cc(OC)cc(-c2c(-c3cccs3)c3cc(-c4ccc(N(C)C)nc4)ccc3n2C)c1 returned OXTR potentiator -1.8, V1aR counter 0.1 and OXTR ag -0.2.
Screening O=C(N/N=C/c1sc(=O)[nH]c1-[n+]1ccc2ccccc2c1)c1ccccc1[O-] returned OXTR potentiator -3.2, V1aR counter 27.5*, OXTR ag 16.8, V1R ag confirm 0.7 and OXTR counter -0.4.
Screening O=C(O)CC(C(=O)Nc1ccc(F)cc1)C1CCCO1 (stereo unspecified) returned OXTR potentiator -12.6, V1aR counter 1.3, OXTR ag 0.7, TRPML3 ag 0.7 and TRPN1 ag 2.1.
Screening Cc1cccc(NC(=S)NNC(=O)c2ccco2)c1 returned OXTR potentiator -2.9, V1aR counter 22.8*, OXTR ag 0.6, TRPML3 ag 0.9, TRPN1 ag 0.9, V1R ag confirm 0.3 and OXTR counter 0.4.
`COC(=O)c1cccc(NC(=O)NC(=O)c2ccc(Cl)cc2)c1` gave OXTR potentiator -11.6, V1aR counter -0.2, OXTR ag 0.0, TRPML3 ag -0.4 and TRPN1 ag 2.4.
For C=CCN1C(=O)C(=O)N(CC(=O)NCC(=O)Nc2ccc(F)c(F)c2F)C1=O the results were OXTR potentiator -2.7, V1aR counter 1.8 and OXTR ag 2.7.
`CCOC(=O)c1c(NC(=O)CC)sc2c1CCN(Cc1ccccc1)C2` gave OXTR potentiator -4.6, V1aR counter 21.6*, OXTR ag 4.1, V1R ag confirm 2.7 and OXTR counter 7.6.
Screening O=C(Nc1ccc(N2CCOCC2)cc1)Nc1ccc(Cl)c(Cl)c1 returned OXTR potentiator -8.5, V1aR counter 20.6*, OXTR ag 17.3, TRPML3 ag 2.9, TRPN1 ag 2.1, V1R ag confirm 10.7 and OXTR counter 10.4.
`O=C(c1ccccc1NS(=O)(=O)c1ccc(F)cc1)N1CCc2ccccc21` gave OXTR potentiator -5.0, V1aR counter 24.1*, OXTR ag -1.5, TRPML3 ag 0.5, TRPN1 ag -0.5, V1R ag confirm 4.3 and OXTR counter -0.4.
O=C(CN(C(=O)c1csnn1)c1ccc(Br)cc1)NC1CCCCC1 was read as OXTR potentiator -11.3, V1aR counter 4.8 and OXTR ag -0.3.
For Cc1ccc(S(=O)(=O)Nc2cc(C(F)(F)F)ccc2N2CCOCC2)cc1 the results were OXTR potentiator -13.5, V1aR counter 0.0, OXTR ag -1.0, TRPML3 ag 1.0 and TRPN1 ag 2.4.
For CC[N+]1=C(C)C(C)(C)c2cc(C)ccc21 the results were OXTR potentiator -4.1, V1aR counter 22.8*, OXTR ag 13.7, TRPML3 ag 3.6, TRPN1 ag 10.7, V1R ag confirm 4.9 and OXTR counter 3.4.
N#C/C(=C\c1ccncc1)c1nc2ccccc2[nH]1 was read as TRPML3 ag 0.6 and TRPN1 ag -0.1.
CC1(CCc2ccc3c(c2)OCO3)NCCc2c1[nH]c1ccccc21 (stereo unspecified) was read as OXTR potentiator -16.0, V1aR counter 30.4*, OXTR ag 15.8, V1R ag confirm 10.1 and OXTR counter 22.1*.
